{
  "source": "ChEMBL document CHEMBL1255432",
  "about": "“Fast standardized therapeutic-efficacy assay for drug discovery against tuberculosis” (2010)",
  "key": {"[1]": {"tested_on": "Mycobacterium tuberculosis", "assay": "Antimycobacterial activity against Mycobacterium tuberculosis H37Rv infected in B6 mouse assessed as 2 log reduction in bacterial burden in lungs orally treated in water-1% methylcellulose upto 8 days", "type": "functional", "conditions": "Lung, po, 192 h", "procedure,_shortened": "(§1)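 Female B6 mice, 8–10 weeks old, infected intratracheally under 3% isoflurane with 10^5 CFU H37Rv in 50 μl PBS. Oral dosing once daily from day 1 to day 8 at a range of doses; lungs harvested day 9, homogenized and plated; colonies counted after 14 days. ED99 (2-log CFU/lung reduction versus untreated controls) fitted from individual log10 CFU/lung to a logistic equation; 5 mice/group; 95% CI.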"}, "[2]": {"tested_on": "Mycobacterium tuberculosis", "assay": "Antimycobacterial activity against Mycobacterium tuberculosis H37Rv infected in B6 mouse assessed as assessed as lowest concentration to reduce bacterial burden in lungs to level of reduction achieved with higher doses orally treated in water-1% methylcellulose upto 8 days", "type": "functional, Lung", "procedure,_shortened": "(§2)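 B6 female mice given intratracheal H37Rv, 105 CFU/mouse in PBS, then oral once-daily treatment on days 1–8 across several doses. On day 9, lung homogenates were plated and CFU counted after 14 days. EDmax taken empirically as the lowest dose giving a lung CFU reduction statistically indistinguishable from higher doses; 5 mice/group.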"}, "[3]": {"tested_on": "Mycobacterium tuberculosis", "assay": "Antimycobacterial activity against Mycobacterium tuberculosis H37Rv infected in B6 mouse assessed as 2 log reduction in bacterial burden in lungs orally treated in water upto 8 days", "type": "functional", "conditions": "Lung, po, 192 h", "procedure,_shortened": "as §1"}, "[4]": {"tested_on": "Mycobacterium tuberculosis", "assay": "Antimycobacterial activity against Mycobacterium tuberculosis H37Rv infected in B6 mouse assessed as lowest concentration to reduce bacterial burden in lungs to level of reduction achieved with higher doses orally treated in water upto 8 days", "type": "functional, Lung", "procedure,_shortened": "as §2"}, "[5]": {"tested_on": "Mycobacterium tuberculosis", "assay": "Antimycobacterial activity against Mycobacterium tuberculosis H37Rv infected in B6 mouse assessed as 2 log reduction in bacterial burden in lungs orally treated in water-20% captisol upto 8 days", "type": "functional", "conditions": "Lung, po, 192 h", "procedure,_shortened": "as §1"}, "[6]": {"tested_on": "Mycobacterium tuberculosis", "assay": "Antimycobacterial activity against Mycobacterium tuberculosis H37Rv infected in B6 mouse assessed as assessed as lowest concentration to reduce bacterial burden in lungs to level of reduction achieved with higher doses orally treated in water-20% captisol upto 8 days", "type": "functional, Lung", "procedure,_shortened": "as §2"}, "[7]": {"tested_on": "Mycobacterium tuberculosis", "assay": "Antimycobacterial activity against Mycobacterium tuberculosis H37Rv infected in B6 mouse assessed as 2 log reduction in bacterial burden in lungs orally treated in water-20% encapsine upto 8 days", "type": "functional", "conditions": "Lung, po, 192 h", "procedure,_shortened": "as §1"}, "[8]": {"tested_on": "Mycobacterium tuberculosis", "assay": "Antimycobacterial activity against Mycobacterium tuberculosis H37Rv infected in B6 mouse assessed as assessed as lowest concentration to reduce bacterial burden in lungs to level of reduction achieved with higher doses orally treated in water-20% encapsine upto 8 days", "type": "functional, Lung", "procedure,_shortened": "as §2"}},
  "data": [
    {"smiles": "CC[C@@H](CO)NCCN[C@@H](CC)CO", "note": "[ETHAMBUTOL]", "values": [
      {"measurement": "ED99", "setting": "[1]", "value": 21.6, "unit": "mg/kg"},
      {"measurement": "Emax", "setting": "[2]", "value": 300, "unit": "mg/kg"}
    ]},
    {"smiles": "NNC(=O)c1ccncc1", "note": "[ISONIAZID]", "values": [
      {"measurement": "ED99", "setting": "[3]", "value": 0.95, "unit": "mg/kg"},
      {"measurement": "Emax", "setting": "[4]", "value": 25, "unit": "mg/kg"}
    ]},
    {"smiles": "CC(=O)NC[C@H]1CN(c2ccc(N3CCOCC3)c(F)c2)C(=O)O1", "note": "[LINEZOLID]", "values": [
      {"measurement": "ED99", "setting": "[1]", "value": 28, "unit": "mg/kg"},
      {"measurement": "Emax", "setting": "[2]", "value": ">=300 mg kg-1"}
    ]},
    {"smiles": "COc1c(N2C[C@@H]3CCCN[C@@H]3C2)c(F)cc2c(=O)c(C(=O)O)cn(C3CC3)c12", "note": "[MOXIFLOXACIN]", "values": [
      {"measurement": "ED99", "setting": "[5]", "value": 27.7, "unit": "mg/kg"},
      {"measurement": "Emax", "setting": "[6]", "value": 100, "unit": "mg/kg"}
    ]},
    {"smiles": "NC(=O)c1cnccn1", "note": "[PYRAZINAMIDE]", "values": [
      {"measurement": "ED99", "setting": "[1]", "value": 362, "unit": "mg/kg"},
      {"measurement": "Emax", "setting": "[2]", "value": ">=1000 mg kg-1"}
    ]},
    {"smiles": "CO[C@H]1/C=C/O[C@@]2(C)Oc3c(C)c(O)c4c(O)c(c(/C=N/N5CCN(C)CC5)c(O)c4c3C2=O)NC(=O)/C(C)=C\\C=C\\[C@H](C)[C@H](O)[C@@H](C)[C@@H](O)[C@@H](C)[C@H](OC(C)=O)[C@@H]1C", "note": "[RIFAMPIN]", "values": [
      {"measurement": "ED99", "setting": "[7]", "value": 9.8, "unit": "mg/kg"},
      {"measurement": "Emax", "setting": "[8]", "value": 30, "unit": "mg/kg"}
    ]}
  ]
}
